Sampled rows, rich in hits. Any-hit rate of the full collection: about 2.3%.
OXTR potentiate = human OXTR potentiators, primary screen, fluorescence, CHO-OTR cells, Fluo-8 calcium. 320,000 compounds, 0.061% hits. activation, % at 3 µM. Oxytocin receptor (Homo sapiens), P30559. AID 2445, 2010. Fluo-8 calcium fluorescence, potentiator mode; 0% = oxytocin EC15, 100% = EC100;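 active means activation above that plate's cutoff, the mean activation of tested compounds plus 3 SD, cut at about 6.6% in these data, passing the limit was not always enough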
Target sequence (P30559 whole entry, looked up): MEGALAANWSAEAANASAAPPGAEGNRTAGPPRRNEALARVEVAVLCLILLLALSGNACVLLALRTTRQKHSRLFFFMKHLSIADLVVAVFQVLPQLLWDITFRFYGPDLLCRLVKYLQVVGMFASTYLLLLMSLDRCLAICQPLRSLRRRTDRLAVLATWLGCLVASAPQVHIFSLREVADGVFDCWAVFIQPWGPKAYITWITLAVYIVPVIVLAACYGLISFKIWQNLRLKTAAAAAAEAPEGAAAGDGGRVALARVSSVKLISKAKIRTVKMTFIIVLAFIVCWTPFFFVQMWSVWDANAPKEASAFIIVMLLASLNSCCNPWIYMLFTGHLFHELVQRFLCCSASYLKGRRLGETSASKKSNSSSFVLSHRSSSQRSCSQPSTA
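Measured by – Fluo-8 calcium dye fluorescence · Test system – human OTR in CHO cells · Dosing – one concentration, 3.0 µM compound · Controls – EC15 oxytocin alone as 0%, 75 nM oxytocin as 100% · Evaluation – normalized max/min fluorescence ratio, % activation · Timing – 6 min pre-incubation, 100 s read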
OXTR ag = human OXTR agonists, primary screen, fluorescence, CHO-OTR cells, Fluo-8 calcium; Oxytocin receptor (Homo sapiens), P30559; Fluo-8 calcium fluorescence; normalized: DMSO 0%, oxytocin 100%; activation, % at 3 µM; 320,000 compounds, 0.32% hits; AID 2435, 2010;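 active means activation above the mean of all tested compounds plus 3 SD, cutoff set per screening run, cut at about 20% in these data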;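 further: peak over basal fluorescence ratio from a 100 s FLIPR kinetic read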
TAAR1 ag = human TAAR1 agonists, primary screen, Fluo-8 calcium fluorescence, CHO RD-HGA16 cells; 360,000 compounds, 0.99% hits; AID 624467, 2012; vehicle wells 0%, saturating PEA agonist 100%; activation, % at 3 µM;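 active means activation above the mean activation of all test compounds in the run plus 3 SD, cut at about 38% in these data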
Target sequence (Q96RJ0 whole entry, looked up): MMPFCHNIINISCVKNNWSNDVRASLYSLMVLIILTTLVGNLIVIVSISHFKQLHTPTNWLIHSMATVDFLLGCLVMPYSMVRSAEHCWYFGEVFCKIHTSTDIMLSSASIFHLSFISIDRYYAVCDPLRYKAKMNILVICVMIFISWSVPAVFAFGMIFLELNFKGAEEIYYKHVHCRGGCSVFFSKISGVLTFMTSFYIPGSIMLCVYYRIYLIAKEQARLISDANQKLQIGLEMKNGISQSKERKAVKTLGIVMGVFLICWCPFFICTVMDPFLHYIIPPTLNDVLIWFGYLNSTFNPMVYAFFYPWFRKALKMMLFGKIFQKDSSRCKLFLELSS
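Test system: RD-HGA16 (CHO) cells co-expressing Gα16 and hTAAR1 / Benchmarks: DMSO vehicle as 0%, PEA at EC100 as 100% / Repeats: no replicates (n 1) / Measure: % activation from peak over basal fluorescence ratio, DMSO-to-PEA scaled / Timing: 17-24 h plating, Fluo-8 75 min 37 °C, 30 min RT / Technique: kinetic Fluo-8 calcium fluorescence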
V1aR counter = agonists of human V1a receptor, primary screen, counter-screen for OXTR agonist project, fluorescence, CHO-V1R cells | AID 2797, 2010 | Fluo-8 calcium fluorescence, agonist mode; 0% DMSO, 100% 3 nM vasopressin | activation, % at 3 µM | 320,000 compounds, 0.25% hits;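 active means activation above the mean activation of all tested compounds plus 3 SD, per screening run, cut at about 20% in these data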;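 further: signal is peak over basal fluorescence ratio across a 100 second FLIPR read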
TAAR1 antag = human TAAR1 antagonists, primary screen, Fluo-8 calcium fluorescence, CHO RD-HGA16 cells | Trace amine-associated receptor 1 (Homo sapiens), Q96RJ0 | antagonist | inhibition, % at 3 µM | 360,000 compounds, 1.5% hits | AID 624466, 2012;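 active means inhibition above a per-plate cutoff, the mean inhibition of test compounds on that plate plus 3 SD, cut at about 49% in these data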
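Test system – hTAAR1-expressing CHO RD-HGA16 cells, Gα16-coupled · Also added – β-PEA at EC80 concentration, post-compound challenge · Compound – 3 µM, single point · Incubation – dye loading 75 min at 37 °C, then 30 min room temperature · Measured by – Fluo-8 intracellular calcium dye fluorescence, real-time kinetic reads · Benchmarks – vehicle and agonist controls · Replicates – singlicate, one well per test compound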
TAAR1 nonsel count = nonselective antagonists in TAAR1 counter-screen cells, counter-screen for hTAAR1 antagonist project, cell-based, fluorescence, calcium. shares compounds with TAAR1 antag. counterscreen cell line, antagonist mode. inhibition, % at 3 µM. 2,400 compounds, 77% hits. AID 651780, 2012; in the data active means inhibition above about 22%;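 further: CHO-Ga16 host cells stimulated with ATP at an EC80 level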
TAAR1 ant conf = human TAAR1 antagonists, retest of hits, confirmation, cell-based, fluorescence. shares compounds with TAAR1 antag. TAAR1-expressing cells, fluorescence antagonist read-out. inhibition, % at 3 µM. 2,400 compounds, 40% hits. AID 651785, 2012; in the data active means inhibition above about 49%;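 further: CHO-Ga16 host cells challenged with agonist PEA near its EC80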
Ga16 ag counter = calcium activation in Ga16-expressing cells, counter-screen for TAAR1 antagonist project, cell-based, fluorescence | shares compounds with TAAR1 antag | agonist counterscreen | activation, % at 3 µM | 2,400 compounds, 18% hits | AID 651953, 2012; in the data active means activation above about 12%
TAAR1 ag counter = TAAR1 activation by candidate antagonists – cell-based, fluorescence, counter-screen for TAAR1 antagonist project. shares compounds with TAAR1 antag. hTAAR1 cell line, agonist mode. activation, % at 3 µM. 2,400 compounds, 2% hits. AID 651955, 2012; in the data active means activation above about 37%;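 further: CHO cells stably expressing TAAR1 with calcium dye readout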
Numbers stand for hits.

For Cc1cccc(C)c1NC(=O)CN(Cc1ccccc1)Cc1ccccc1 the results were TAAR1 ag inactive, TAAR1 antag 62, TAAR1 nonsel count 23, TAAR1 ant conf inactive, Ga16 ag counter inactive and TAAR1 ag counter inactive.
For Cc1ccc(C)c(OCC(=O)NNC(=O)c2ccc(=O)[nH]c2)c1 the results were OXTR potentiate inactive, OXTR ag inactive, TAAR1 ag inactive, V1aR counter inactive and TAAR1 antag inactive.
`COC(=O)c1cccc(NC(=O)Nc2ccc(Cl)c(Cl)c2)c1` gave OXTR potentiate inactive, OXTR ag inactive, TAAR1 ag inactive, V1aR counter inactive and TAAR1 antag inactive.
Screening O=C(NC1CCCc2ccccc21)C1CCC(CNS(=O)(=O)c2cccc3nsnc23)CC1 (configuration not stated) returned OXTR potentiate inactive, OXTR ag inactive, TAAR1 ag inactive, V1aR counter inactive, TAAR1 antag 57, TAAR1 nonsel count inactive, TAAR1 ant conf inactive, Ga16 ag counter inactive and TAAR1 ag counter inactive.
For CC(C)n1nnnc1C1c2ccccc2C(=O)N1CCc1ccccc1F (configuration not stated) the results were TAAR1 ag inactive and TAAR1 antag inactive.
`C=CCNc1nc(N(c2ccccc2)c2ccccc2)nc(-n2ccnc2)n1` gave OXTR potentiate inactive, OXTR ag inactive, TAAR1 ag inactive, V1aR counter inactive, TAAR1 antag 95, TAAR1 nonsel count 47, TAAR1 ant conf 84, Ga16 ag counter inactive and TAAR1 ag counter inactive.
Screening COc1ccc(C)cc1N(CC(=O)NCCSCc1ccco1)S(=O)(=O)c1ccc(C)cc1 returned OXTR potentiate inactive, OXTR ag inactive, TAAR1 ag inactive, V1aR counter inactive and TAAR1 antag inactive.
For COC(=O)c1ccccc1OCc1cc(=O)oc2ccc(C)cc12 the results were TAAR1 ag inactive and TAAR1 antag inactive.
For Cc1ccc([C@@H]2CC=C(C(=O)O)[C@H](c3ccc(Cl)cc3)N2S(=O)(=O)c2ccc(C)cc2)cc1 the results were OXTR potentiate inactive, OXTR ag inactive, TAAR1 ag inactive, V1aR counter inactive and TAAR1 antag inactive.
`CCCCn1c(O)c(N=NC(=O)c2ccco2)c2ccccc21` gave OXTR potentiate inactive, OXTR ag inactive, TAAR1 ag inactive, V1aR counter inactive, TAAR1 antag 52, TAAR1 nonsel count inactive, TAAR1 ant conf inactive, Ga16 ag counter inactive and TAAR1 ag counter inactive.
CCn1c(SCC(=O)Nc2ccccc2N2CCCCC2)nc2c1c(=O)n(C)c(=O)n2C was read as OXTR potentiate inactive, OXTR ag inactive, TAAR1 ag inactive, V1aR counter inactive, TAAR1 antag 55, TAAR1 nonsel count 27, TAAR1 ant conf inactive, Ga16 ag counter inactive and TAAR1 ag counter inactive.
COc1cc(C#Cc2c(-c3cncn3C)n(C)c3ccc(-c4cnc(OC)nc4)cc23)cc(OC)c1 was read as OXTR potentiate inactive, OXTR ag inactive, TAAR1 ag inactive, V1aR counter inactive, TAAR1 antag 73, TAAR1 nonsel count 35, TAAR1 ant conf 52, Ga16 ag counter inactive and TAAR1 ag counter inactive.
For COc1ccc(S(=O)(=O)NC(CC(=O)NCCc2ccc(OC)c(OC)c2)C(C)C)cc1 (configuration not stated) the results were OXTR potentiate inactive, OXTR ag inactive, TAAR1 ag inactive, V1aR counter inactive and TAAR1 antag inactive.
O=C(Cc1ccccc1)NNc1c2ccccc2nc2ccccc12 was read as OXTR potentiate inactive, OXTR ag inactive, TAAR1 ag inactive, V1aR counter inactive and TAAR1 antag inactive.
CC1(c2nnc(-c3cccc(Cl)c3)o2)CC(c2c(Cl)cccc2Cl)=NO1 (configuration not stated) was read as OXTR potentiate inactive, OXTR ag inactive, TAAR1 ag inactive, V1aR counter inactive, TAAR1 antag 64, TAAR1 nonsel count 22, TAAR1 ant conf inactive, Ga16 ag counter inactive and TAAR1 ag counter inactive.
COc1ccc(CNC(=O)C(c2cccs2)N(C(=O)c2csnn2)C2CC2)cc1 (configuration not stated) was read as OXTR potentiate inactive, OXTR ag inactive, TAAR1 ag inactive, V1aR counter inactive and TAAR1 antag inactive.
Screening Cc1cccc(C)c1NC(=O)CNc1ccccc1 returned OXTR potentiate inactive, OXTR ag inactive, TAAR1 ag inactive, V1aR counter inactive and TAAR1 antag inactive.
For C=CCN1C=C(C(=O)OCC)C(=O)CC1 the results were TAAR1 ag inactive and TAAR1 antag inactive.
`COc1ccc2cc(-c3cc(C(=O)O)c4ccccc4n3)ccc2c1` gave OXTR potentiate inactive, OXTR ag inactive, TAAR1 ag inactive, V1aR counter inactive and TAAR1 antag inactive.
Screening CCN=C(Nc1cccc(F)c1)SC1CC(=O)N(c2ccc(OC)cc2)C1=O (configuration not stated) returned OXTR potentiate inactive, OXTR ag inactive, TAAR1 ag inactive, V1aR counter inactive, TAAR1 antag 72, TAAR1 nonsel count 34, TAAR1 ant conf 55, Ga16 ag counter inactive and TAAR1 ag counter inactive.
Screening Cc1cc(C)c(C#N)c(N2CCN(CCOc3ccc(Cl)cc3)CC2)n1 returned OXTR potentiate inactive, OXTR ag inactive, TAAR1 ag inactive, V1aR counter inactive, TAAR1 antag 57, TAAR1 nonsel count 34, TAAR1 ant conf inactive, Ga16 ag counter inactive and TAAR1 ag counter inactive.
`CCOc1c([N+](=O)[O-])cc2c(C)c(C(=O)N3CCN(C)CC3)oc2c1OCC` gave OXTR potentiate inactive, OXTR ag inactive, TAAR1 ag inactive, V1aR counter inactive and TAAR1 antag inactive.
